# Assay outcomes (PubChem)
# In the library only some 3.4% were active in any assay of this set; here they are far more common.
# rRNA inh HTS = inhibitors of bacterial rRNA selective over humanized ribosomes; E. coli WT GFP vs humanized-ribosome RFP mutants, fluorescence, 24 h; hits give low values; DMSO median 0, no signal -100; GFP signal change (wild-type ribosome), % (no concentration beside the values); actives 1.6% (n = 350,000);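 active = significant combined selectivity score with lowered wild-type GFP, culture density cut under 30%, mutant RFP and density less affected; inactive = any of these conditions unmet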
# SIRT5 inh = inhibitors of human sirtuin-5 desuccinylase; Q9NXA8; Purified SirT5, succinyl-peptide AMC, trypsin-coupled fluorescence; inhibition, % at 15 µM; actives 1.1% (n = 330,000); in the data active = inhibition above about 15%
# Target sequence (Q9NXA8 whole entry, looked up): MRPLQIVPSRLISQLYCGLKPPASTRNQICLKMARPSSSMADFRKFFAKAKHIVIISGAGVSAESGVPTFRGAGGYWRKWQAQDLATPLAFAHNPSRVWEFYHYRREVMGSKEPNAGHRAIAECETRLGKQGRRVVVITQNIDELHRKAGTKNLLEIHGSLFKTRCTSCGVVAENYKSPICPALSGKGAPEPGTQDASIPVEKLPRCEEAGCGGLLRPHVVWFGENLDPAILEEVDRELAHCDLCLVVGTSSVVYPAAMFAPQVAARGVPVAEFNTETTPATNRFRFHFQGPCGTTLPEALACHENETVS
# S100A4 inh HTS = blocks human S100A4 binding to myosin IIA peptide. S100A4/TAMRA-MyoIIA peptide fluorescence polarization. actives 0.14% (n = 360,000). inhibition, % at 10.7 µM. P26447;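 active = mean inhibition of at least 70% across replicates, with every replicate also reaching that level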
# Target sequence (P26447 whole entry, looked up): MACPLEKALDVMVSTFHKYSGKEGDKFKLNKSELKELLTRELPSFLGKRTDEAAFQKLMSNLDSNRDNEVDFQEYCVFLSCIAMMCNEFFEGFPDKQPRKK
#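 Compound dosing: one dose per compound; test system: human S100A4 monomer with TAMRA-labelled myosin IIA peptide; probe or stimulus: TAMRA-labelled myosin IIA heavy-chain peptide probe, 5 nM; medium: HEPES buffer with Ca2+, pH 7.2; schedule: 5 min incubation before reading; benchmarks: neutral control DMSO, positive control TFP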
# E-selectin induc = E-selectin induction on HUVECs; HUVEC E-selectin immunofluorescence imaging; normalized: neutral wells 0, TNF-alpha wells 100; AID 686992; P16581; actives 0.37% (n = 260,000); activation, % at 7.58 µM;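 active = mean E-selectin-positive cell signal at least 10% of the positive control, reached in at least 60% of replicates, without over 20% cell loss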
#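 Read-out basis: % PE-positive cells; Test system: HUVEC primary endothelial cells; Technique: immunofluorescence imaging; Dosing: single-point compound dose.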
# MLL AF4-AF9 inh = blocks AF4 peptide binding to human AF9. P42568. AlphaScreen, biotin-AF4 peptide binding to FLAG-AF9. inhibition, % at 10 µM. actives 0.47% (n = 350,000);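 active = every replicate reaching a set inhibition limit, whatever the replicate mean, cut at about 25% in these data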;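 note: 0% = plate neutral control median and 100% = total signal loss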
# ERAP1 HTS inh = inhibitors of human ERAP1 aminopeptidase | Q9NZ08 | recombinant ERAP1, Leu-AMC fluorescence, 60 min | inhibition, % at 10.7 µM | actives 0.15% (n = 340,000) | AID 652197;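 active = mean replicate inhibition of at least 30%, or all replicates individually reaching that 30% level; inactive = mean below 30% and not every replicate reaching it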;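 note: 0% = neutral control wells and 100% = L-leucinethiol positive control wells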
# Numbers without * were called inactive; . = no result shown.
SMILES,rRNA inh HTS,SIRT5 inh,S100A4 inh HTS,E-selectin induc,MLL AF4-AF9 inh,ERAP1 HTS inh
CCc1cc(-c2n[nH]c(C)c2-c2nc3ccccc3n2C)c(O)c(CN2CCN(C)CC2)c1O,1.7,-6.3,0.9,.,25.2*,14.4
O=C(C[C@H]1CC[C@@H]2[C@H](COC[C@@H](O)CN2S(=O)(=O)c2cccc(Cl)c2)O1)NC1CCCC1,-3.2,3.5,12.0,0.1,26.2*,-2.7
CO[C@@H]1CN(C)C(=O)c2cc(NC(=O)NC(C)C)ccc2OC[C@@H](C)N(Cc2cncnc2)C[C@H]1C,2.5,.,.,-0.2,.,.
OCCN1CCN(c2nc(-c3ccccc3)c3cc(Br)ccc3n2)CC1,-2.0,-4.7,19.3,0.4,8.9,-19.2
O=C(NNC(=S)NC(=O)c1ccccc1[N+](=O)[O-])c1ccccc1O,-36.0,-1.4,5.3,.,1.4,4.3
COc1ccc(NC(=O)Nc2ccc3c(c2)C(=O)N([C@@H](C)CO)C[C@@H](C)[C@H](CN(C)Cc2ccncc2)OCCCC[C@H](C)O3)cc1,-3.1,1.8,-1.8,-0.2,0.1,1.3
Cc1noc(C)c1S(=O)(=O)N(C)C[C@@H]1OCCCC[C@H](C)Oc2ccc(NS(=O)(=O)c3ccc(Cl)cc3)cc2C(=O)N([C@H](C)CO)C[C@@H]1C,1.4,-0.2,-5.6,3.0,-0.5,0.1
CNC[C@H]1Oc2ccc(NC(=O)Cn3cnnn3)cc2CC(=O)N([C@@H](C)CO)C[C@@H]1C,-3.3,-3.4,-6.8,-3.8,-2.0,6.6
COc1ccc(S(=O)(=O)Nc2ccc3c(c2)C(=O)N([C@@H](C)CO)C[C@@H](C)[C@@H](CN(C)S(=O)(=O)c2ccc(F)cc2)OCCCC[C@@H](C)O3)cc1,-0.5,10.6,10.8,0.1,0.1,0.2
N=c1c2c(ncn1CCCO)Oc1c(ccc3ccccc13)C2c1ccccc1 (centres undefined),-39.6*,-2.8,2.0,0.1,.,-2.4
CN(C)C(=O)[C@@H]1[C@@H](CO)[C@@H]2Cn3c(ccc(-c4cccc(F)c4)c3=O)[C@@H]2N1C(=O)c1cnccn1,3.0,4.2,4.2,0.1,-6.0,0.8
Nc1cccn2c(-c3ccc(Cl)cc3)cnc12,-5.8,2.7,-2.2,.,9.6,-0.5
O=C(Nc1ccccc1)N1C[C@@H]2[C@H](c3ccccc31)[C@@H](CO)N2C(=O)Cc1ccccn1,-36.7*,-0.4,5.9,0.5,0.5,-1.1
CC(C(=O)O)N(C(=O)c1ccccc1)c1ccc(F)cc1 (centres undefined),10.8,25.6*,-1.2,.,-1.0,-0.5
O=C(N/N=C/C1CC=CCC1)c1ccc(Cl)cc1O (centres undefined),-28.8*,-3.9,-0.3,.,-0.2,2.7
COC(=O)c1c(C)nc(C)c(C(=O)OC)c1-c1ccsc1,-40.0*,-0.3,-3.9,.,.,-1.9
CN(C)c1cc(Nc2ccc(O)cc2)c([N+](=O)[O-])c2nonc12,8.6,-2.4,-4.0,-0.4,-3.7,.
CCOc1cccc(NC(=O)/C(C#N)=C\c2cn(CC(=O)O)c3ccccc23)c1,-29.0,3.6,-4.9,0.3,3.8,2.8
O=C(NCc1cc(C(F)(F)F)cc(C(F)(F)F)c1)C1CC(c2ccccc2[N+](=O)[O-])=NO1 (centres undefined),-26.6,3.2,0.7,-0.1,7.9,-2.7
CCN(C(=O)COC(=O)c1n[nH]c2ccccc12)C1CCS(=O)(=O)C1 (centres undefined),11.1,-2.5,2.6,-0.1,5.6,6.2
Cc1ccc(/C=C2/C(=N)N3N=C(CC(=O)N4CCCC4)SC3=NC2=O)o1,1.5,6.4,-14.3,.,-7.4,5.9
C[C@@H]1CCCCO[C@H](CN(C)Cc2ccc3c(c2)OCO3)[C@H](C)CN([C@@H](C)CO)C(=O)c2cc(NC(=O)Nc3ccc4c(c3)OCO4)ccc2O1,4.1,3.4,-13.3,.,27.2*,0.0
Cn1cccc2[nH]c(=O)nc1-2,5.0,-5.2,-2.9,0.1,-60.0,88.8*
O=C(O)c1ccccc1C(=O)NCc1c(Cl)cccc1Sc1ccc(Cl)cc1,-29.1*,-3.0,-1.3,0.3,-0.1,-4.5
CC(=O)Nc1ccccc1OCc1nnc(-c2ccc(Cl)cc2)o1,-23.1,-0.6,-1.4,.,0.2,0.9
SMILES,rRNA inh HTS,SIRT5 inh,S100A4 inh HTS,E-selectin induc,MLL AF4-AF9 inh,ERAP1 HTS inh
NS(=O)(=O)c1ccc(N/N=C/c2ccc(O)c(O)c2O)c([N+](=O)[O-])c1,2.4,16.2*,5.5,0.0,3.3,0.8
C/C=C/c1ccc2c(c1)[C@@H]1[C@@H](CCN1S(=O)(=O)c1cccc(F)c1)[C@H](CO)N2,-14.1,2.0,-6.9,0.4,16.0,-0.1
C#CCOCCOCCOCCNc1nc(N2CCN(C(=O)[C@H](CCC(=O)O)n3cc([C@@H](N)CC(N)=O)nn3)CC2)nc(N2CCN(C(=O)[C@H](CCC(=O)O)n3cc([C@@H](N)CC(N)=O)nn3)CC2)n1,20.7,-0.1,2.1,-0.4,0.0,-2.2
COc1ccc(S(=O)(=O)Nc2ccc3c(c2)C(=O)N([C@@H](C)CO)C[C@@H](C)[C@H](CN(C)Cc2ccncc2)OCCCC[C@H](C)O3)cc1,-2.3,17.1*,-11.7,0.1,-3.0,-1.6
BrC(/C=N/N1CCN(Cc2ccccc2)CC1)=C/c1ccccc1,-42.1*,-0.8,-0.6,1.1,8.8,1.5
Cc1ccc(CSc2nnc(C(F)(F)F)n2Cc2ccc(F)cc2)cc1,-27.1*,-3.1,-3.1,.,7.1,0.6
CCCN1[C@@H]2c3ccc(-c4ccc(C(=O)N(C)C)cc4)c(=O)n3C[C@@H]2[C@@H](CO)[C@@H]1C(=O)NCC,2.9,0.4,3.4,0.3,.,-3.2
O=C(Cc1ccccn1)N[C@H]1CC[C@@H](CCNS(=O)(=O)c2cccc(F)c2)O[C@@H]1CO,2.1,0.7,1.2,0.1,14.1,-0.9
COc1ccc(S(=O)(=O)Nc2cccc3c2O[C@@H](CN(C)Cc2ccc(-c4ccccc4)cc2)[C@@H](C)CN([C@H](C)CO)C3=O)cc1,2.7,5.5,-1.5,0.4,-4.1,1.2
C[C@@H]1CN([C@@H](C)CO)S(=O)(=O)c2ccc(-c3ccc(C(=O)N(C)C)cc3)cc2O[C@@H]1CN(C)C(=O)C1CCCCC1,-4.6,1.5,2.0,0.9,29.8*,-2.6
COc1ccc(NC(=O)CN(c2cc(C)cc(C)c2)S(=O)(=O)c2c(C)n[nH]c2C)cc1,2.7,.,1.9,.,-6.5,.
Cc1cc(C)n(-c2nnc(C)n2/N=C/c2ccc(O)cc2)n1,13.4,17.8*,5.2,0.2,0.2,-4.4
CCOC(=O)N1CCN(Cc2cc(Cl)c3cccnc3c2O)CC1,-51.5,11.4,-2.0,.,69.9*,5.6
CC(=O)c1cc(N2CCOCC2)ccc1[N+](=O)[O-],3.1,15.5*,-2.7,4.9,-2.0,2.8
O=C(O)c1cc(-c2ccc(/C=C3\NC(=O)N(c4ccccc4)C3=O)o2)ccc1Cl,5.6,8.3,-0.1,.,-2.8,-123.3
